Experimental data from ChEMBL document CHEMBL1147356, “Structure and stereochemistry of pectinolides A-C, novel antimicrobial and cytotoxic 5,6-dihydro-alpha-pyrones from Hyptis pectinata” (1993).
≈ marks a conversion by molar mass, not a printed value. Calls of active or inactive are those of the source. No cut-off for these calls is given here.

Columns and labels:
Bacillus subtilis [1] = experiment: Antibacterial activity against Bacillus subtilis ATCC 6633 at 1 mg/ml after 24 hrs at 37 degC by agar hole-plate diffusion assay; format: functional; settings: ATCC 6633, 24 h, read-out: IZ
Method in brief: (§1)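 Agar hole-plate diffusion. Agar plates (15 ml) seeded with 1 ml overnight broth culture (10⁶ bacteria/ml); 11 mm holes filled with 100 μl of pure compound at 1 mg/ml. Streptomycin sulfate (1 mg/ml) as positive control. Duplicate per organism, 24 h at 37°. Inhibition zone diameters measured.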

Escherichia coli [2] = experiment: Antibacterial activity against Escherichia coli ATCC 8739 at < 100 ug/ml after 24 hrs at 37 degC by agar hole-plate diffusion assay; format: functional, organism-based
Pseudomonas aeruginosa [3] = experiment: Antibacterial activity against Pseudomonas aeruginosa ATCC 9027 at < 100 ug/ml after 24 hrs at 37 degC by agar hole-plate diffusion assay; format: functional, organism-based
Candida albicans [4] = experiment: Antifungal activity against Candida albicans ATCC 10231 at < 100 ug/ml after 24 hrs at 25 degC by agar hole-plate diffusion assay; format: functional, organism-based
Bacillus subtilis [5] = experiment: Antibacterial activity against Bacillus subtilis ATCC 6633 at < 100 ug/ml after 24 hrs at 37 degC by agar hole-plate diffusion assay; format: functional, organism-based
Staphylococcus aureus [6] = experiment: Antibacterial activity against Staphylococcus aureus ATCC 6538 at < 100 ug/ml after 24 hrs at 37 degC by agar hole-plate diffusion assay; format: functional, organism-based
Bacillus subtilis [7] = experiment: Antibacterial activity against Bacillus subtilis ATCC 6633 after overnight incubation at 37 degC by twofold serial dilution technique; format: functional
Method in brief: (§2)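 Twofold broth dilution MIC. Sample at 1 mg/ml in MeOH-H2O (1:1), 0.5 ml added to 4.5 ml nutrient broth, then doubling dilutions from 100 to 0.2 μg/ml. Each tube inoculated to 10⁶ organisms/ml final. Duplicate per organism, with solvent and streptomycin control broths.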

Staphylococcus aureus [8] = experiment: Antibacterial activity against Staphylococcus aureus ATCC 6538 after overnight incubation at 37 degC by twofold serial dilution technique; format: functional; method in brief: as §2
Escherichia coli [9] = experiment: Antibacterial activity against Escherichia coli ATCC 8739 by agar diffusion technique; format: functional
Pseudomonas aeruginosa [10] = experiment: Antibacterial activity against Pseudomonas aeruginosa ATCC 9027 by agar diffusion technique; format: functional
Candida albicans [11] = experiment: Antifungal activity against Candida albicans ATCC 10231 by agar diffusion technique; format: functional
[12] = Cytotoxicity against human BC1 cells after 72 hrs by sulforhodamine B assay; format: functional; settings: BC1, 72 h, read-out: ED50 (the source's name)
Method in brief: (§3)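 Log-phase cells treated with five sample concentrations (20.0–0.032 μg/ml) in DMSO for 72 h at 37°, 5% CO₂, 100% humidity. Sulforhodamine B staining quantified cells per well; results given as ED50.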

HT-1080 = experiment: Cytotoxicity against human HT1080 cells after 48 hrs by sulforhodamine B assay; format: functional; settings: HT-1080, 48 h, read-out: ED50 (the source's name)
Method in brief: (§4)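 Log-phase cells exposed to five concentrations (20.0–0.032 μg/ml) of sample in DMSO for 48 h at 37°, 5% CO₂, 100% humidity. Cell quantity per well determined by sulforhodamine B staining; ED50 reported.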

[13] = Cytotoxicity against human LUC1 cells after 48 hrs by sulforhodamine B assay; format: functional; settings: LUC1, 48 h, read-out: ED50 (the source's name); method in brief: as §4
SK-MEL-2 = experiment: Cytotoxicity against human SK-MEL-2 cells after 72 hrs by sulforhodamine B assay; format: functional; settings: SK-MEL-2, 72 h, read-out: ED50 (the source's name); method in brief: as §3
KB = experiment: Cytotoxicity against human KB cells after 72 hrs by sulforhodamine B assay; format: functional; settings: read-out: ED50 (the source's name); method in brief: as §3
[14] = Cytotoxicity against vinblastine-resistant human KBV1 cells after 72 hrs by sulforhodamine B assay; format: functional; settings: KB-V1, 72 h, read-out: ED50 (the source's name); method in brief: as §3
P388 = experiment: Cytotoxicity against mouse P388 cells after 48 hrs by sulforhodamine B assay; format: functional; settings: P388, 48 h, read-out: ED50 (the source's name); method in brief: as §4
A-431 = experiment: Cytotoxicity against human A431 cells after 72 hrs by sulforhodamine B assay; format: functional; settings: A-431, 72 h, read-out: ED50 (the source's name); method in brief: as §3
LNCaP = experiment: Cytotoxicity against human LNCAP cells after 72 hrs by sulforhodamine B assay; format: functional; settings: read-out: ED50 (the source's name); method in brief: as §3
ZR-75-1 = experiment: Cytotoxicity against human ZR-75-1 cells after 72 hrs by sulforhodamine B assay; format: functional; settings: ZR-75-1, 72 h, read-out: ED50 (the source's name); method in brief: as §3
Staphylococcus aureus [15] = experiment: Antibacterial activity against Staphylococcus aureus ATCC 6538 at 1 mg/ml after 24 hrs at 37 degC by agar hole-plate diffusion assay; format: functional; settings: ATCC 6538, 24 h, read-out: IZ; method in brief: as §1
[16] = Cytotoxicity against human Col2 cells after 72 hrs by sulforhodamine B assay; settings: Col2, 72 h, read-out: ED50 (the source's name)

Compound | zone of inhibition at 1000 µg/mL (Bacillus subtilis [1]) | Activity (Escherichia coli [2]) | Activity (Pseudomonas aeruginosa [3]) | Activity (Candida albicans [4]) | MIC (Bacillus subtilis [7]) | MIC (Staphylococcus aureus [8]) | MIC (Escherichia coli [9]) | MIC (Pseudomonas aeruginosa [10]) | MIC (Candida albicans [11]) | EC50 [12] | EC50 (HT-1080) | EC50 [13] | EC50 (SK-MEL-2) | EC50 (KB) | EC50 [14] | EC50 (P388) | EC50 (A-431) | EC50 (LNCaP) | EC50 (ZR-75-1) | zone of inhibition at 1000 µg/mL (Staphylococcus aureus [15]) | also measured
CC(=O)O[C@H](/C=C\[C@H]1CC=CC(=O)O1)C[C@@H](OC(C)=O)[C@H](C)OC(C)=O [HYPTOLIDE] | 5 mm | inactive | inactive | inactive | 100 µg/mL (≈ 271 µM) | > 100 µg/mL | > 500 µg/mL | > 500 µg/mL | > 500 µg/mL | 2.4 µg/mL (≈ 6.51 µM) | 9.6 µg/mL (≈ 26.1 µM) | 4.9 µg/mL (≈ 13.3 µM) | 12.2 µg/mL (≈ 33.1 µM) | 3.6 µg/mL (≈ 9.77 µM) | 4.5 µg/mL (≈ 12.2 µM) | 1.6 µg/mL (≈ 4.34 µM) | 3.7 µg/mL (≈ 10 µM) | 7.5 µg/mL (≈ 20.4 µM) | 6.4 µg/mL (≈ 17.4 µM) | – | Activity (Bacillus subtilis [5]): inactive; Activity (Staphylococcus aureus [6]): inactive
CCCC[C@@H](/C=C\[C@@H]1OC(=O)C=C[C@@H]1OC(C)=O)OC(C)=O [PECTINOLIDE A] | 10 mm | inactive | inactive | inactive | 6.25 µg/mL (≈ 20.1 µM) | 12.5 µg/mL (≈ 40.3 µM) | 200 µg/mL (≈ 644 µM) | 200 µg/mL (≈ 644 µM) | 250 µg/mL (≈ 806 µM) | 1 µg/mL (≈ 3.22 µM) | 1.7 µg/mL (≈ 5.48 µM) | 0.9 µg/mL (≈ 2.9 µM) | 0.7 µg/mL (≈ 2.26 µM) | 1.8 µg/mL (≈ 5.8 µM) | 1.8 µg/mL (≈ 5.8 µM) | 0.9 µg/mL (≈ 2.9 µM) | 1.4 µg/mL (≈ 4.51 µM) | 0.7 µg/mL (≈ 2.26 µM) | 3.6 µg/mL (≈ 11.6 µM) | 8 mm | EC50 [16]: 1 µg/mL (≈ 3.22 µM)
CCCC[C@H](O)/C=C\[C@@H]1OC(=O)C=C[C@@H]1OC(C)=O [PECTINOLIDE B] | 6 mm | inactive | inactive | inactive | 25 µg/mL (≈ 93.2 µM) | 100 µg/mL (≈ 373 µM) | 300 µg/mL (≈ 1120 µM) | 300 µg/mL (≈ 1120 µM) | 300 µg/mL (≈ 1120 µM) | 2.5 µg/mL (≈ 9.32 µM) | 2.3 µg/mL (≈ 8.57 µM) | 3.8 µg/mL (≈ 14.2 µM) | 2.2 µg/mL (≈ 8.2 µM) | 1.4 µg/mL (≈ 5.22 µM) | 2 µg/mL (≈ 7.45 µM) | 0.1 µg/mL (≈ 0.373 µM) | 0.6 µg/mL (≈ 2.24 µM) | 0.9 µg/mL (≈ 3.35 µM) | 1.6 µg/mL (≈ 5.96 µM) | 4 mm | EC50 [16]: 1.1 µg/mL (≈ 4.1 µM)
CCCC[C@@H](/C=C\[C@@H]1OC(=O)C=C[C@@H]1O)OC(C)=O [PECTINOLIDE C] | 8 mm | inactive | inactive | inactive | 12.5 µg/mL (≈ 46.6 µM) | 100 µg/mL (≈ 373 µM) | > 500 µg/mL | > 500 µg/mL | > 500 µg/mL | 2 µg/mL (≈ 7.45 µM) | 1.8 µg/mL (≈ 6.71 µM) | 2.3 µg/mL (≈ 8.57 µM) | 3.3 µg/mL (≈ 12.3 µM) | 1.7 µg/mL (≈ 6.34 µM) | 3.2 µg/mL (≈ 11.9 µM) | 2.2 µg/mL (≈ 8.2 µM) | 0.8 µg/mL (≈ 2.98 µM) | 0.8 µg/mL (≈ 2.98 µM) | 1.9 µg/mL (≈ 7.08 µM) | 4 mm | EC50 [16]: 1.6 µg/mL (≈ 5.96 µM)
CN[C@@H]1[C@H](O[C@H]2[C@H](O[C@H]3[C@H](O)[C@@H](O)[C@H](N=C(N)N)[C@@H](O)[C@@H]3N=C(N)N)O[C@@H](C)[C@]2(O)C=O)O[C@@H](CO)[C@H](O)[C@H]1O.CN[C@@H]1[C@H](O[C@H]2[C@H](O[C@H]3[C@H](O)[C@@H](O)[C@H](N=C(N)N)[C@@H](O)[C@@H]3N=C(N)N)O[C@@H](C)[C@]2(O)C=O)O[C@@H](CO)[C@H](O)[C@H]1O.O=S(=O)(O)O.O=S(=O)(O)O.O=S(=O)(O)O [STREPTOMYCIN SULFATE] | 13 mm | – | – | – | 3.12 µg/mL | 6.25 µg/mL | – | – | – | – | – | – | – | – | – | – | – | – | – | 9 mm | –
NYSTATIN | – | – | – | – | – | – | – | – | – | – | – | – | – | – | – | – | – | – | – | – | inhibition zone (IZ) (Candida albicans [4]): 7 mm
